{"data": "Measured values of several laboratories", "read-out": "cell growth or viability"}
{"Structure (SMILES)": "C[C@H](N)C(=O)Nc1ccccc1/N=c1\\cc(-c2ccc3c(c2)OCCO3)oc2c(N)cccc12", "cell line": "MDA-MB-468", "assay": "CCK-8", "setting": "1 µM", "quantity": "inhibition", "result": "2.63%"}
{"Structure (SMILES)": "CN(C)CCNC(=O)c1ccc(-c2nc3ccc4[nH]ncc4c3c3c2CCCCC3)nc1", "cell line": "MV4-11", "assay": "resazurin", "setting": "72 h", "quantity": "GI50", "result": "236 nM"}
{"Structure (SMILES)": "O=C(Nc1ccccc1/N=c1\\cc(-c2ccc3c(c2)OCCO3)oc2cc(F)ccc12)N1CCOCC1", "cell line": "MDA-MB-468", "assay": "CCK-8", "setting": "1 µM", "quantity": "inhibition", "result": "-2.71%"}
{"Structure (SMILES)": "O=C(NCCN1CCCC1)c1ccc(-c2nc3ccc4[nH]ncc4c3c3c2CCCC3)cc1", "cell line": "MV4-11", "assay": "resazurin", "setting": "72 h", "quantity": "GI50", "result": "366 nM"}
{"Structure (SMILES)": "CC(=O)OC[C@H]1O[C@@H](n2cnc(N)nc2=O)[C@H](OC(C)=O)[C@@H]1OC(C)=O", "cell line": "HBL1", "assay": "ATP luminescence", "setting": "1 µM, 5 days", "quantity": "viability", "result": "94.3%"}
{"Structure (SMILES)": "O=C(NCCCN1CCOCC1)c1ccc(-c2nc3ccc4[nH]ncc4c3c3c2CCCC3)cc1", "cell line": "MV4-11", "assay": "resazurin", "setting": "72 h", "quantity": "GI50", "result": "413 nM"}
{"Structure (SMILES)": "OCc1ccc(-c2nn(Cc3ccccc3)c3ccccc23)o1", "cell line": "RBE", "assay": "ATP luminescence", "setting": "46 µM, 72 h", "quantity": "inhibition", "result": "75%"}
{"Structure (SMILES)": "Cc1n[nH]c2ccc3nc(-c4ccc(C(=O)N(C)CCN(C)C)cc4)c4c(c3c12)CCCCC4", "cell line": "MV4-11", "assay": "resazurin", "setting": "72 h", "quantity": "GI50", "result": "522 nM"}
{"Structure (SMILES)": "COCc1ccc(-c2nn(Cc3ccccc3)c3ccccc23)o1", "cell line": "RBE", "assay": "ATP luminescence", "setting": "46 µM, 72 h", "quantity": "inhibition", "result": "49%"}
{"Structure (SMILES)": "NCCC(=O)Nc1ccccc1/N=c1\\cc(-c2ccc3c(c2)OCCO3)oc2cc(F)ccc12", "cell line": "MDA-MB-468", "assay": "CCK-8", "setting": "1 µM", "quantity": "inhibition", "result": "31.2%"}
{"Structure (SMILES)": "NCc1ccc(-c2nn(Cc3ccccn3)c3cccnc23)o1", "cell line": "RBE", "assay": "ATP luminescence", "setting": "46 µM, 72 h", "quantity": "inhibition", "result": "74%"}
{"Structure (SMILES)": "O=C(/C=C/c1cccc(C(=O)NO)c1)NO", "cell line": "HBL1", "assay": "ATP luminescence", "setting": "0.1 µM, 5 days", "quantity": "viability", "result": "119%"}
{"Structure (SMILES)": "CN(C)CCNC(=O)c1ccc(-c2nc3ccc4[nH]ncc4c3c3c2CCCC3)cc1", "cell line": "MV4-11", "assay": "resazurin", "setting": "72 h", "quantity": "GI50", "result": "25 nM"}
{"Structure (SMILES)": "CCN(Cc1ccc(C)cc1)c1ccc(CO)c(Cl)c1", "cell line": "RBE", "assay": "ATP luminescence", "setting": "46 µM, 72 h", "quantity": "inhibition", "result": "95%"}
{"Structure (SMILES)": "NCCCCC(=O)Nc1ccccc1/N=c1\\cc(-c2ccc3c(c2)OCO3)oc2ccccc12", "cell line": "MDA-MB-468", "assay": "CCK-8", "setting": "1 µM", "quantity": "inhibition", "result": "-0.27%"}
{"Structure (SMILES)": "OCc1ccc(N(Cc2ccc(F)cc2)CC2CC2)cc1Cl", "cell line": "RBE", "assay": "ATP luminescence", "setting": "46 µM, 72 h", "quantity": "inhibition", "result": "55%"}
{"Structure (SMILES)": "N[C@@H](CO)C(=O)Nc1ccccc1/N=c1\\cc(-c2ccc3c(c2)OCO3)oc2ccccc12", "cell line": "MDA-MB-468", "assay": "CCK-8", "setting": "1 µM", "quantity": "inhibition", "result": "7.66%"}
{"Structure (SMILES)": "NC(=O)c1ccc(-c2nc3ccc4[nH]ncc4c3c3c2CCCC3)cc1", "cell line": "MV4-11", "assay": "resazurin", "setting": "72 h", "quantity": "GI50", "result": "57 nM"}
{"Structure (SMILES)": "OCc1ccc(-c2nn(Cc3ccccc3)c3ccccc23)s1", "cell line": "RBE", "assay": "ATP luminescence", "setting": "46 µM, 72 h", "quantity": "inhibition", "result": "30%"}
{"Structure (SMILES)": "COc1ccc2/c(=N/c3ccccc3NC(=O)N3CCOCC3)cc(-c3ccc4c(c3)OCCO4)oc2c1", "cell line": "MDA-MB-468", "assay": "CCK-8", "setting": "1 µM", "quantity": "inhibition", "result": "18.7%"}
